The nature of assay [1]: OD615 S. cerevisiae growth inhibition, permissive medium, pilot counter-assay, permissive growth control for S. cerevisiae lifespan shortening project (AID 705;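 active means growth inhibition above 25% in both replicates, a cutoff set 3 SD above the mean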). To be noted: OD615, 24 h, at 10 µM, hits give high values. In short, it runs like this: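 Material: engineered DeaD yeast; compound dosing: one dose 10 µM, DMSO 0.25% final; measure: yeast growth inhibition indicated by reduced 24 h OD615; detection: OD615 turbidity read; incubation: cells pre-grown 4 h, then 24 h compound exposure, 30 °C humidified; medium: permissive synthetic complete medium with raffinose and galactose carbon sources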

A short description of assay [2]: Restrictive medium S. cerevisiae growth inhibition, OD615, pilot screen of yeast lifespan reduction project, restrictive growth control (AID 706;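 active means growth inhibition above a set limit, 3 SD over mean compound inhibition, in both replicates, cut at about 43% in these data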;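 further: modified DeaD lifespan yeast strain shifted to restrictive glucose medium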). To be noted: OD615, 48 h, at 10 µM, hits give high values. An outline of the steps: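 material = engineered S. cerevisiae DeaD strain | medium = glucose-based CSMM-D restrictive medium | times = 4 h pre-incubation, 48 h exposure at 30 °C | technique = OD615 absorbance reading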

A short description of assay [3]: viability gain of MRP-1-high H69AR cells under doxorubicin, pilot screen, MRP-1 activator project, CellTiter-Glo, duplicate (AID 807).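 Further: compound pretreatment 18-22 h then 72 h combined with doxorubicin; 0% = doxorubicin alone and 100% = vehicle without doxorubicin.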 The settings on record: H69AR viability with doxorubicin, CellTiter-Glo luminescence; at 10 µM; hits give high values. (In general: In ATP-based viability assays light output follows the ATP content of the culture.)
Assay [4] can be described thus: growth suppression of beta-catenin knockout HCT116, pilot screen, human colon tumor cells (AID 823;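 active means cell viability at or below a set limit in both duplicate runs, the limit being the all-compound median minus 4 SD, cut at about 23% in these data, passing the limit was not always enough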;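 further: 0% = wells killed by 20 µM Hyamine and 100% = untreated DMSO cell wells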). To be noted: CellTiter-Glo, 60 h, at 10 µM, hits give low values.
A short description of assay [5]: growth suppression of PTEN-deleted HCT116, pilot screen, cell-based, HCT116 clonal line, CellTiter-Glo (AID 824;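 active means viability at or below 27.92% in each of two runs, the all-compound median minus 4 SD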;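 further: 0% = 20 µM Hyamine control and 100% = vehicle cell control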). To be noted: 60 h, at 10 µM, hits give low values.
Assay [6] in a line: inhibitors of the yeast RAM network, pilot screen, dse1pr::URA3 reporter, 5-FOA selection (AID 869;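 active means inhibition over a set limit, the all-compound mean plus 3 SD, in both replicate runs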;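 further: 0% = DMSO wells with no growth and 100% = 10 µM 1-NA-PP1 with full growth; RAM network block rescues cells from 5-FOA so hits raise OD615 growth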). To be noted: S. cerevisiae dse1pr::URA3 5-FOA growth, OD615, 2 d; at 10 µM; hits give high values; strain carries analog-sensitive mutant Cbk1 kinase.
Assay [7] can be described thus: RAM signaling pathway blockade in yeast – S. cerevisiae, Pdr1DBD-CYC8 efflux-inhibited sensitized strain, primary screen (AID 1298;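 active means RAM network inhibition above 8.4% in each of two replicates, 3 SD over the compound average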;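 further: 0% = DMSO untreated cells without growth and 100% = 10 µM 1-NA-PP1 full growth; higher means more yeast growth rescued from 5-FOA killing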). The settings on record: S. cerevisiae cbk1-as DSE1-URA3 strain, 5-FOA growth OD615, 2 d; at 50 µM; hits give high values.

Unmarked numbers belong to inactive results. Inconclusive results are not listed. Active and inactive are the calls of the source.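 How the source made its calls, unless noted: active means viability increase at or above a cutoff of the median across tested compounds plus 3 SD (cut at about 8.5% in these data, passing the limit was not always enough); inconclusive means some gains above the cutoff, reason not given; inactive means the rest.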

For orientation: viability means a read-out of living cells in per cent, often relative to untreated cells. A word on the inhibition: it is the change of the read-out against control, counted positive when it falls. Consider `CC1(C)CCCC2=C1CC1C(=O)N(O)C(=O)C1C2` (stereo unspecified), for which the growth inhibition was -8.79% in assay [1] and -12.1% in assay [2]. Moreover, in assay [3], the viability increase is -1.21%. The results for the viability in assay [4] and in assay [5] were 102% and 87.8%, respectively. Further, the inhibition in assay [6] was 1.96%. Moreover, in assay [7], the RAM network inhibition was 1.62%.

For `c1ccc2[nH]c(-c3ccnc4ccccc34)nc2c1`, the growth inhibition in assay [1] is 0.915%; in assay [2], -4.32%. In addition, the viability increase in assay [3] was -4.45%. Also, the viability was 102% in assay [4] and 95.9% in assay [5]. Moreover, the inhibition in assay [6] was 0.605%. In addition, in assay [7], the RAM network inhibition is 2.99%.

For `CC1CCN(CCCNC(=O)CN2CCN(Cc3ccc(Cl)cc3)C2=O)CC1`, the growth inhibition in assay [1] is -8.6%; in assay [2] it was -8.52%. Besides, in assay [3], the viability increase is -0.83%. Moreover, the figures for the viability in assay [4] and in assay [5] were 90.8% and 89.3%, respectively. Moreover, in assay [6], the inhibition was 2.27%. In assay [7], the RAM network inhibition is 4.2%.

On to `Cc1cc(C(=O)Nc2nnc(C3CCCCC3)s2)cs1`, for which the growth inhibition in assay [1] is -9.12%; in assay [2], 1.04%. Further, the viability increase in assay [3] is 1.38%. Further, the viability in assay [4] is 94.7%; in assay [5] it was 101%. The inhibition in assay [6] is 4.87%. In addition, in assay [7], the RAM network inhibition is 9.03%.

On to `Cc1sc(NC(=O)c2cccs2)c(C(N)=O)c1C`, for which the growth inhibition in assay [1] was -6.89%; in assay [2] it was 22.8%. For the same compound, the viability increase in assay [3] is -6.53%. For the same compound, the viability is 80.8% in assay [4] and 88.4% in assay [5]. For the same compound, the inhibition in assay [6] was 0.26%. Further, in assay [7], the RAM network inhibition was -1.19%.

Turning to `COc1ccc(NC(=O)[C@H](CCS(C)(=O)=O)N2Cc3ccccc3C2=O)c(OC)c1`, the growth inhibition in assay [1] was -0.525%; in assay [2] it was -0.57%. Also, in assay [3], the viability increase was 0.69%. Also, the viability is 104% in assay [4] and 100% in assay [5]. In addition, in assay [6], the inhibition was 2.29%. In addition, the RAM network inhibition in assay [7] was 1.93%.

As to `CCCCn1c(=O)cc(N2CCOCC2)[nH]c1=O`, the growth inhibition in assay [1] is -16.3%; in assay [2], -20.6%. Besides, in assay [3], the viability increase is 0.83%. The viability in assay [4] was 99.7%; in assay [5], 94.3%. Further, the inhibition in assay [6] is 1.04%. In addition, the RAM network inhibition in assay [7] was -0.95%.

For the compound `COc1cccc(C2CC(c3ccc(Cl)cc3Cl)n3nc(N)nc3N2)c1` (stereo unspecified), the growth inhibition in assay [1] is -1.58%; in assay [2], 18.6%. Moreover, the viability increase in assay [3] was 4.01%. Also, the viability in assay [4] and in assay [5] was 90.8% in each case. Moreover, the inhibition in assay [6] is 1.79%. In addition, the RAM network inhibition in assay [7] is 8.01%.

For the compound `O=C1c2ccccc2-c2ncnc3c(N4CCOCC4)cc(N4CCOCC4)c1c23`, the growth inhibition in assay [1] is -12.8%; in assay [2] it was -3.37%. Also, in assay [3], the viability increase was -7.53%. For the same compound, the viability in assay [4] was 79.2%; in assay [5], 80.9%. For the same compound, in assay [6], the inhibition is -0.74%. In addition, the RAM network inhibition in assay [7] was -1.52%.

In the case of `O=C(CSc1ncnc2nc[nH]c12)N1CCOCC1`, the growth inhibition is -15.7% in assay [1] and -14.4% in assay [2]. The viability increase in assay [3] was -0.96%. Besides, the viability is 86% in assay [4] and 102% in assay [5]. Further, the inhibition in assay [6] was -0.435%. The RAM network inhibition in assay [7] was 2.34%.

With `COc1ccc(C)cc1Nc1cc(C)nc2ncnn12`, the growth inhibition is -7.14% in assay [1] and 0.405% in assay [2]. The viability increase in assay [3] was -4.44%. Further, the viability in assay [4] is 95.1%; in assay [5] it was 88.9%. The inhibition in assay [6] is 1.28%. In assay [7], the RAM network inhibition is -1.57%.

Turning to `CCOCCn1c(SCCc2ccccc2)nc2c1c(=O)[nH]c(=O)n2C`, the results for the growth inhibition in assay [1] and in assay [2] were -3.39% and 10.7%, respectively. In addition, in assay [3], the viability increase is -1.92%. Moreover, the viability was 98.8% in assay [4] and 98.9% in assay [5]. Also, in assay [6], the inhibition is 1.69%. Further, the RAM network inhibition in assay [7] was 0.11%.

As to `COc1ccc(OC)c2sc(NC(=O)c3ccc(Cl)s3)nc12`, the figures for the growth inhibition in assay [1] and in assay [2] were -16.4% and -10.6%, respectively. Further, the viability increase in assay [3] is -3.79%. Further, the viability in assay [4] was 22% (active); in assay [5], 13.8% (active). The inhibition in assay [6] is 3.47%. Besides, the RAM network inhibition in assay [7] was 5.85%.

For `Cc1ccc(C)c(N2CCN(C(=O)c3cc4ccccc4oc3=O)CC2)c1`, the figures for the growth inhibition in assay [1] and in assay [2] were -11.6% and -15.9%, respectively. For the same compound, the viability increase in assay [3] was 1.72%. Besides, the viability in assay [4] was 100%; in assay [5], 95.5%. The inhibition in assay [6] was 1.18%. Besides, the RAM network inhibition in assay [7] is 3.38%.

Consider `CCOC(=O)N1CCN(C(=O)CN(c2cc(C(F)(F)F)ccc2Cl)S(C)(=O)=O)CC1`, for which the figures for the growth inhibition in assay [1] and in assay [2] were 0.24% and 9.28%, respectively. In assay [3], the viability increase was -1.79%. Besides, the figures for the viability in assay [4] and in assay [5] were 103% and 99%, respectively. In assay [6], the inhibition is -0.91%. Besides, in assay [7], the RAM network inhibition was -0.25%.

As for `O=C(NCc1ccccn1)Nc1cccc(Cl)c1`, the growth inhibition in assay [1] was -14.7%; in assay [2], -9.4%. For the same compound, in assay [3], the viability increase was -2.22%. Further, the viability in assay [4] was 97.7%; in assay [5], 94.5%. In addition, the inhibition in assay [6] was 0.095%. Besides, the RAM network inhibition in assay [7] was 2.46%.

For the compound `COc1ccc(Cl)cc1N(CC(=O)N1CCN(Cc2ccccc2)CC1)S(C)(=O)=O`, the values for the growth inhibition in assay [1] and in assay [2] were -5.27% and -11.1%, respectively. Also, the viability increase in assay [3] is -0.51%. For the same compound, the viability is 95.9% in assay [4] and 92.8% in assay [5]. Further, the inhibition in assay [6] was 1.38%. For the same compound, the RAM network inhibition in assay [7] is 0.41%.

Turning to `CCOc1ccc(C(=O)Nc2cc(=O)n(C)c(=O)n2C)cc1`, the growth inhibition in assay [1] was -29.3%; in assay [2] it was -26.3%. The viability increase in assay [3] was -0.98%. Further, the viability in assay [4] was 101%; in assay [5], 97.5%. The inhibition in assay [6] was 1.9%. Also, in assay [7], the RAM network inhibition is 0.62%.

(Values after PubChem BioAssay.)
